Data taken from paper PMC4931877 (The Journal of Pharmacology and Experimental Therapeutics, 2016).

Key:
[1] = tested on: CSF Aβ peptides; test: SAD study pharmacodynamic effects on CSF Aβ peptides; format: in vivo, human
Outline: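 After a single oral dose, CSF was drawn by lumbar cannulation at −1 to 24 h postdose, with predose samples taken at 7–10 AM, and stored at −80°C in polypropylene. Aβ38/40/42 and total Aβ were measured by MSD immunoassay and Aβ37 by 6E10 sandwich immunoassay, in duplicate. Other Aβ fragments were measured by LC-MS/MS (LLOQ 30 pg/ml).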

[2] = SAD study safety and tolerability; format: in vivo, human
Outline: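 Single-dose subjects, placebo-controlled and double-blind, were assessed by vital signs, physical examination, 12-lead ECG and clinical laboratory tests. AEs were spontaneously reported or elicited, and their onset, duration, intensity, seriousness, relatedness and action taken were recorded. AEs were tabulated by MedDRA 12.1 system organ class and preferred term.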

[3] = tested on: brain and CSF Aβ42 and Aβ40; conditions: dogs; ref Toyn et al., 2016; cited from earlier work

For CNc1nc(Nc2ccc(-n3cnc(C)n3)c(OC)c2)nc2c1CC[C@H]2c1ccc(F)cc1 [BMS-932481, (S)-7-(4-fluorophenyl)-N2-(3-methoxy-4-(3-methyl-1H-1,2,4-triazol-1-yl)phenyl)-N4-methyl-6,7-dihydro-5H-cyclopenta[d]pyrimidine-2,4-diamine], the “effect on CSF Aβ39” value [1] was “appeared to lower”, the “effect on shorter CSF fragments Aβ14, Aβ15, and Aβ34” value [1] was “no effect” and the “degree of CSFAβ42 lowering, elderly versus young” value ([1]; largely due to higher exposures in elderly) was “greater in elderly than in young”. The “findings on ECG parameters” value [2] was “no clinical relevant findings”, the AEs ([2]; 10 mg) was 3 (50.0) n (%) and the Deaths ([2]; 10 mg) was 0 n (%). For the same compound, the “Discontinuation due to AEs” value ([2]; 10 mg) was 0 n (%), the “Drug-related AEs” value ([2]; 10 mg) was 0 n (%) and the SAEs ([2]; 10 mg) was 0 n (%). For the same compound, the AEs ([2]; 30 mg) was 2 (33.3) n (%), the Deaths ([2]; 30 mg) was 0 n (%) and the “Discontinuation due to AEs” value ([2]; 30 mg) was 0 n (%). For the same compound, the “Drug-related AEs” value ([2]; 30 mg) was 0 n (%), the SAEs ([2]; 30 mg) was 0 n (%) and the AEs ([2]; 100 mg) was 1 (16.7) n (%). For the same compound, the Deaths ([2]; 100 mg) was 0 n (%), the “Discontinuation due to AEs” value ([2]; 100 mg) was 0 n (%) and the “Drug-related AEs” value ([2]; 100 mg) was 0 n (%). The SAEs ([2]; 100 mg) was 0 n (%), the AEs ([2]; 300 mg P2 (cross-over phase 2)) was 0 n (%) and the Deaths ([2]; 300 mg P2 (cross-over phase 2)) was 0 n (%). For the same compound, the “Discontinuation due to AEs” value ([2]; 300 mg P2 (cross-over phase 2)) was 0 n (%), the “Drug-related AEs” value ([2]; 300 mg P2 (cross-over phase 2)) was 0 n (%) and the SAEs ([2]; 300 mg P2 (cross-over phase 2)) was 0 n (%). The AEs ([2]; 300 mg P3 (cross-over phase 3)) was 1 (16.7) n (%), the Deaths ([2]; 300 mg P3 (cross-over phase 3)) was 0 n (%) and the “Discontinuation due to AEs” value ([2]; 300 mg P3 (cross-over phase 3)) was 0 n (%). The “Drug-related AEs” value ([2]; 300 mg P3 (cross-over phase 3)) was 0 n (%), the SAEs ([2]; 300 mg P3 (cross-over phase 3)) was 0 n (%) and the AEs ([2]; 300 mg P (cross-over phase 1)) was 0 n (%). For the same compound, the Deaths ([2]; 300 mg P (cross-over phase 1)) was 0 n (%), the “Discontinuation due to AEs” value ([2]; 300 mg P (cross-over phase 1)) was 0 n (%) and the “Drug-related AEs” value ([2]; 300 mg P (cross-over phase 1)) was 0 n (%). For the same compound, the SAEs ([2]; 300 mg P (cross-over phase 1)) was 0 n (%), the AEs ([2]; 600 mg) was 0 n (%) and the Deaths ([2]; 600 mg) was 0 n (%). For the same compound, the “Discontinuation due to AEs” value ([2]; 600 mg) was 0 n (%), the “Drug-related AEs” value ([2]; 600 mg) was 0 n (%) and the SAEs ([2]; 600 mg) was 0 n (%). For the same compound, the AEs ([2]; 900 mg) was 3 (50.0) n (%), the Deaths ([2]; 900 mg) was 0 n (%) and the “Discontinuation due to AEs” value ([2]; 900 mg) was 0 n (%). The “Drug-related AEs” value ([2]; 900 mg) was 1 (16.7) n (%), the SAEs ([2]; 900 mg) was 0 n (%) and the Deaths ([2]; 900 mg C (CSF panel)) was 0 n (%). The “Discontinuation due to AEs” value ([2]; 900 mg C (CSF panel)) was 0 n (%), the “Drug-related AEs” value ([2]; 900 mg C (CSF panel)) was 1 (10.0) n (%) and the SAEs ([2]; 900 mg C (CSF panel)) was 0 n (%). For the same compound, the AEs ([2]; 900 mg El (elderly)) was 0 n (%), the Deaths ([2]; 900 mg El (elderly)) was 0 n (%) and the “Discontinuation due to AEs” value ([2]; 900 mg El (elderly)) was 0 n (%). For the same compound, the “Drug-related AEs” value ([2]; 900 mg El (elderly)) was 0 n (%), the SAEs ([2]; 900 mg El (elderly)) was 0 n (%) and the AEs ([2]; 1200 mg) was 0 n (%). For the same compound, the Deaths ([2]; 1200 mg) was 0 n (%), the “Discontinuation due to AEs” value ([2]; 1200 mg) was 0 n (%) and the “Drug-related AEs” value ([2]; 1200 mg) was 0 n (%). For the same compound, the SAEs ([2]; 1200 mg) was 0 n (%), the “tolerability after a single dose” value ([2]; 10 to 1200 mg, healthy subjects) was “generally well tolerated” and the AEs ([2]; all treated) was 17 (27.9) n (%). The Deaths ([2]; all treated) was 0 n (%), the “Discontinuation due to AEs” value ([2]; all treated) was 0 n (%) and the “Drug-related AEs” value ([2]; all treated) was 2 (3.3) n (%). For the same compound, the SAEs ([2]; all treated) was 0 n (%), the “participants with drug-related AEs” value ([2]; two participants) was 3.3% and the “Aβ42 and Aβ40 lowering in both the brain and CSF” value [3] was “dose-dependent”.
